Holding throughout (assay type): functional
In assay [1] the test system is Escherichia coli. The assay is described as follows: Antimicrobial activity against Escherichia coli MTCC 1650 after 24 hrs. The following applies: MTCC 1650, 24 h. The gist of the method:
(§1)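 Agar well diffusion on Mueller Hinton agar seeded with 0.1 mL of a 10⁵ cfu/mL bacterial suspension in 0.85% sterile saline. 6 mm wells received 0.1 mL of each compound dilution in DMSO (1% DMSO; DMSO alone as control). Plates were incubated 24 h at 37 ± 0.5 °C. Read-out was zone of inhibition in mm. MIC was taken as the lowest concentration giving complete growth inhibition.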

For assay [2], the system named is Proteus vulgaris. Put plainly: Antimicrobial activity against Proteus vulgaris MTCC 1771 after 24 hrs. The following applies: MTCC 1771, 24 h. The method, boiled down: as §1
Assay [3] concerns Pseudomonas aeruginosa. Put plainly: Antimicrobial activity against Pseudomonas aeruginosa MTCC 2488 after 24 hrs. The note with it: MTCC 2488, 24 h. The gist of the method:
as §1

The test system of assay [4] is Klebsiella pneumoniae. Put plainly: Antimicrobial activity against Klebsiella pneumoniae NCIM 2957 after 24 hrs. The following applies: NCIM 2957, 24 h. The gist of the method: as §1
Assay [5] relates to Staphylococcus aureus. Put plainly: Antimicrobial activity against Staphylococcus aureus MTCC 96 after 24 hrs. The following applies: MTCC 96, 24 h. The gist of the method:
as §1

Assay [6] concerns Bacillus subtilis. Put plainly: Antimicrobial activity against Bacillus subtilis MTCC 1789 after 24 hrs. The following applies: MTCC 1789, 24 h. The method, boiled down:
as §1

In assay [7] the test system is Serratia marcescens. The assay is described as follows: Antimicrobial activity against Serratia marcescens MTCC 86 after 24 hrs. The following applies: MTCC 86, 24 h. The method, boiled down:
as §1

Assay [8] concerns Priestia megaterium. Put plainly: Antimicrobial activity against Bacillus megaterium MTCC 1684 after 24 hrs. The following applies: MTCC 1684, 24 h. The gist of the method:
as §1

Assay [9] relates to Aspergillus niger. The assay is described as follows: Antimicrobial activity against Aspergillus niger MTCC 1781 after 48 hrs. The following applies: MTCC 1781, 48 h. The method, boiled down: (§2)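 Fungal spore suspensions in sterile distilled water were adjusted to 10⁶ cfu/mL, and 0.1 mL was spread on Sabouraud dextrose agar. 6 mm wells were filled with 0.1 mL of compound dilution in DMSO (1% DMSO; DMSO-only control). Plates were incubated 48 h at 28 ± 0.2 °C, and inhibition zones were measured in mm. MIC was the lowest concentration completely inhibiting growth.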

Assay [10] has as its system Aspergillus flavus. The assay is described as follows: Antimicrobial activity against Aspergillus flavus MTCC 2501 after 48 hrs. The following applies: MTCC 2501, 48 h. The method, boiled down:
as §2

Assay [11] relates to Penicillium chrysogenum. The assay is described as follows: Antimicrobial activity against Penicillium chrysogenum MTCC 1996 after 48 hrs. The following applies: MTCC 1996, 48 h. The gist of the method:
as §2

Assay [12] concerns Trichoderma viride. Put plainly: Antimicrobial activity against Trichoderma viride MTCC 167 after 48 hrs. The note with it: MTCC 167, 48 h. The gist of the method:
as §2

The subject of assay [13] is Candida albicans. The assay is described as follows: Antimicrobial activity against Candida albicans MTCC 227 after 48 hrs. The note with it: MTCC 227, 48 h. The gist of the method:
as §2

Assay [14] deals with Escherichia coli. The assay is described as follows: Antimicrobial activity against Escherichia coli MTCC 1650 at MIC after 24 hrs by agar diffusion method. The method, boiled down: as §1
(In general: A growth-free zone around the sample is the usual read-out of agar diffusion tests.)

For assay [15], the system named is Klebsiella pneumoniae. The assay is described as follows: Antimicrobial activity against Klebsiella pneumoniae NCIM 2957 at MIC after 24 hrs by agar diffusion method. The gist of the method:
as §1

The subject of assay [16] is Staphylococcus aureus. Put plainly: Antimicrobial activity against Staphylococcus aureus MTCC 96 at MIC after 24 hrs by agar diffusion method. The gist of the method: as §1
In assay [17] the test system is Bacillus subtilis. Put plainly: Antimicrobial activity against Bacillus subtilis MTCC 1789 at MIC after 24 hrs by agar diffusion method. The method, boiled down: as §1
Assay [18] concerns Serratia marcescens. Put plainly: Antimicrobial activity against Serratia marcescens MTCC 86 at MIC after 24 hrs by agar diffusion method. The method, boiled down: as §1
Assay [19] relates to Priestia megaterium. Put plainly: Antimicrobial activity against Bacillus megaterium MTCC 1684 at MIC after 24 hrs by agar diffusion method. The method, boiled down: as §1
In assay [20] the test system is Aspergillus niger. The assay is described as follows: Antimicrobial activity against Aspergillus niger MTCC 1781 at MIC after 48 hrs by agar diffusion method. The method, boiled down: as §2
In assay [21] the test system is Aspergillus flavus. The assay is described as follows: Antimicrobial activity against Aspergillus flavus MTCC 2501 at MIC after 48 hrs by agar diffusion method. The method, boiled down:
as §2

Assay [22] relates to Penicillium chrysogenum. Put plainly: Antimicrobial activity against Penicillium chrysogenum MTCC 1996 at MIC after 48 hrs by agar diffusion method. The gist of the method: as §2
For assay [23], the system named is Trichoderma viride. Put plainly: Antimicrobial activity against Trichoderma viride MTCC 167 at MIC after 48 hrs by agar diffusion method. The method, boiled down:
as §2

The test system of assay [24] is Candida albicans. The assay is described as follows: Antimicrobial activity against Candida albicans MTCC 227 at MIC after 48 hrs by agar diffusion method. The gist of the method: as §2
The test system of assay [25] is Proteus vulgaris. The assay is described as follows: Antimicrobial activity against Proteus vulgaris MTCC 1771 at MIC after 24 hrs by agar diffusion method. The gist of the method: as §1

≈ marks a conversion by molar mass, not a printed value. Calls of active or inactive are those of the source. No cut-off for these calls is given here.

Consider `Nc1n[nH]c2nc3scc(-c4ccc(Cl)cc4)n3c(=O)c12`, for which the MIC in assay [1], in [2], in assay [3], in assay [4], in [5] and in assay [6] was 50 µg/mL (≈ 157 µM) in each case. Besides, the MIC – broadly, the least concentration at which growth counts as inhibited – in assay [7] worked out at 50 µg/mL (≈ 157 µM); in [8] it was 50 µg/mL (≈ 157 µM); in assay [9] it was 250 µg/mL (≈ 787 µM); in assay [10] it was 250 µg/mL (≈ 787 µM); in assay [11] it was 250 µg/mL (≈ 787 µM); in assay [12], 250 µg/mL (≈ 787 µM). Besides, 250 µg/mL (≈ 787 µM) was the least that counted as inhibitory in assay [13] (MIC). The “inhibition zone (IZ)” value in assay [14], in assay [16] and in assay [19] was “inactive” each time. The “inhibition zone (IZ)” value in [15] came out at 15 mm; in [17] it was 10 mm; in assay [18] it was 21 mm; in [20], 12 mm; in assay [21] it was 23 mm; in assay [22] it was 26 mm. The “inhibition zone (IZ)” value stood at 20 mm in assay [23] and 13 mm in [24].
Turning to `Nc1n[nH]c2nc3scc(-c4cc(Cl)c(Cl)cc4O)n3c(=O)c12`, the MIC in [1], in [2], in assay [3], in assay [4], in assay [5] and in [6] was 50 µg/mL (≈ 136 µM) in each case. The MIC is 50 µg/mL (≈ 136 µM) in [7]; 50 µg/mL (≈ 136 µM) in assay [8]; 250 µg/mL (≈ 679 µM) in assay [9]; 250 µg/mL (≈ 679 µM) in assay [10]; 250 µg/mL (≈ 679 µM) in assay [11]; 250 µg/mL (≈ 679 µM) in assay [12]. For the same compound, the MIC in [13] is 250 µg/mL (≈ 679 µM). The “inhibition zone (IZ)” value in assay [14] worked out at 12 mm; in assay [20], 11 mm; in assay [21] it was 18 mm; in assay [22] it was 23 mm; in assay [23], 22 mm; in [24], 10 mm. Moreover, the “inhibition zone (IZ)” value in assay [16], in [17], in assay [18] and in [19] was “inactive” each time.
Consider `Nc1n[nH]c2nc3scc(-c4ccc(Br)cc4)n3c(=O)c12`, for which the minimal inhibitory concentration (MIC) in [1], in assay [2], in assay [3], in assay [4], in [5] and in assay [6] was 50 µg/mL (≈ 138 µM) in each case. The minimal inhibitory concentration (MIC) was 50 µg/mL (≈ 138 µM) in assay [7]; 50 µg/mL (≈ 138 µM) in assay [8]; 250 µg/mL (≈ 690 µM) in assay [9]; 250 µg/mL (≈ 690 µM) in assay [10]; 250 µg/mL (≈ 690 µM) in assay [11]; 250 µg/mL (≈ 690 µM) in assay [12]. In [13], this compound displayed an MIC of 250 µg/mL (≈ 690 µM). The “inhibition zone (IZ)” value in assay [14] was found to be 14 mm; in assay [16] it was 18 mm; in assay [20], 10 mm; in assay [21] it was 10 mm; in assay [22], 15 mm; in assay [23] it was 27 mm. Further, in assay [24], the “inhibition zone (IZ)” value amounted to 10 mm. In addition, the “inhibition zone (IZ)” value in assay [25], in assay [15], in assay [17], in [18] and in assay [19] was “inactive” each time.
Regarding `Cc1cc(-c2csc3nc4[nH]nc(N)c4c(=O)n23)c(O)cc1Cl`, the minimal inhibitory concentration (MIC) in assay [1], in assay [2], in assay [3], in assay [4], in assay [5] and in assay [6] was 50 µg/mL (≈ 144 µM) throughout. The minimum inhibitory concentration (MIC) turned out to be 50 µg/mL (≈ 144 µM) in [7]; 50 µg/mL (≈ 144 µM) in [8]; 250 µg/mL (≈ 719 µM) in assay [9]; 250 µg/mL (≈ 719 µM) in [10]; 250 µg/mL (≈ 719 µM) in assay [11]; 250 µg/mL (≈ 719 µM) in assay [12]. In addition, inhibition of growth in [13] (MIC) required 250 µg/mL (≈ 719 µM). In addition, the “inhibition zone (IZ)” value in [14] is on record as 12 mm; in assay [20], 9 mm; in assay [21], 12 mm; in [22] it was 32 mm; in assay [23], 27 mm; in [24], 17 mm. Moreover, the “inhibition zone (IZ)” value in assay [16], in [17], in assay [18] and in [19] was “inactive” in each case.
Regarding `Nc1n[nH]c2nc3scc(-c4cc(Cl)cc(I)c4O)n3c(=O)c12`, the MIC in assay [1], in assay [2], in assay [3], in assay [4], in [5] and in assay [6] was 50 µg/mL (≈ 109 µM) throughout. The MIC in assay [7] was determined as 50 µg/mL (≈ 109 µM); in assay [8], 50 µg/mL (≈ 109 µM); in assay [9], 250 µg/mL (≈ 544 µM); in [10], 250 µg/mL (≈ 544 µM); in assay [11] it was 250 µg/mL (≈ 544 µM); in assay [12] it was 250 µg/mL (≈ 544 µM). The compound further yielded an MIC in assay [13] of 250 µg/mL (≈ 544 µM). Further, the “inhibition zone (IZ)” value in [14], in [18], in [19], in assay [20], in assay [21] and in assay [24] was “inactive” in each case. Further, the “inhibition zone (IZ)” value turned out to be 16 mm in [16], 14 mm in assay [17], 14 mm in [22] and 21 mm in assay [23].
Take `Nc1n[nH]c2nc3scc(-c4ccccc4O)n3c(=O)c12`: the MIC in assay [1], in assay [2], in [3], in assay [4], in assay [5] and in [6] was 50 µg/mL (≈ 167 µM) each time. The MIC in assay [7] worked out at 50 µg/mL (≈ 167 µM); in assay [8] it was 50 µg/mL (≈ 167 µM); in [9] it was 250 µg/mL (≈ 835 µM); in assay [10], 250 µg/mL (≈ 835 µM); in assay [11] it was 250 µg/mL (≈ 835 µM); in assay [12], 250 µg/mL (≈ 835 µM). In addition, in [13], the MIC is 250 µg/mL (≈ 835 µM). Further, the “inhibition zone (IZ)” value in assay [14], in assay [15], in assay [17], in assay [19], in assay [21] and in assay [22] was “inactive” in each case. Further, the “inhibition zone (IZ)” value came to 12 mm in assay [16]; 16 mm in [18]; 10 mm in [20]; 20 mm in assay [23]; 18 mm in assay [24].

These data come from ChEMBL document CHEMBL1157032, “Synthesis and antimicrobial activity of novel pyrazolo[3,4-d]pyrimidin derivatives” (2010).
